Assay results published in ChEMBL document CHEMBL2021898, “Prenylated acylphloroglucinols, chipericumins A-D, from Hypericum chinense” (J Nat Prod, 2012).

Tests used:
L1210 = assay: Cytotoxicity against mouse L1210 cells incubated for 48 hrs at 37 degC; assay type: functional, cell-based; details: L1210, 48 h
In short: (§1)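 Human epidermoid carcinoma KB and murine leukemia L1210 cells were cultured with test compounds at various concentrations, dissolved in 1% DMSO, in 100 μL medium at 37 °C for 48 h. IC50 was taken from a plot of log concentration against growth rate of treated cells. Paclitaxel was the positive control.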

Escherichia coli = assay: Antimicrobial activity against Escherichia coli by broth micro-dilution method; assay type: functional
[1] = system: Trichophyton mentagrophytes; assay: Antimicrobial activity against Trichophyton mentagrophytes by broth micro-dilution method; assay type: functional, organism-based
Staphylococcus aureus = assay: Antimicrobial activity against Staphylococcus aureus by broth micro-dilution method; assay type: functional
Bacillus subtilis = assay: Antimicrobial activity against Bacillus subtilis by broth micro-dilution method; assay type: functional
Aspergillus niger = assay: Antimicrobial activity against Aspergillus niger by broth micro-dilution method; assay type: functional, organism-based
Cryptococcus neoformans = assay: Antimicrobial activity against Cryptococcus neoformans by broth micro-dilution method; assay type: functional, organism-based
Micrococcus luteus = assay: Antimicrobial activity against Micrococcus luteus by broth micro-dilution method; assay type: functional
Candida albicans = assay: Antimicrobial activity against Candida albicans by broth micro-dilution method; assay type: functional, organism-based
KB = assay: Cytotoxicity against human KB cells incubated for 48 hrs at 37 degC; assay type: functional, cell-based; in short: as §1

| SMILES | MIC (Escherichia coli) [µg/mL] | IC50 [1] [µg/mL] | MIC (Staphylococcus aureus) [µg/mL] | MIC (Bacillus subtilis) [µg/mL] | IC50 (Aspergillus niger) [µg/mL] | IC50 (Cryptococcus neoformans) [µg/mL] | MIC (Micrococcus luteus) [µg/mL] | IC50 (Candida albicans) [µg/mL] | IC50 (L1210) | IC50 (KB) |
| --- | --- | --- | --- | --- | --- | --- | --- | --- | --- | --- |
| CC(C)C(=O)C1=C2O[C@H](C(C)(C)O)C[C@]2(C)C(=O)[C@]2(C[C@H]3[C@@H](CC[C@@]3(C)O)[C@](C)(O)C2)C1=O (relative stereo) | > 32 | > 32 | > 32 | > 32 | > 32 | > 32 | > 32 | > 32 | > 10 µg/mL | > 10 µg/mL |
| CC(=O)O[C@H]1C(=O)[C@@]2(C)[C@H]([C@H](OC(=O)c3ccccc3)[C@]3(O)C[C@H](OC(=O)[C@H](O)[C@@H](NC(=O)c4ccccc4)c4ccccc4)C(C)=C1C3(C)C)[C@]1(OC(C)=O)CO[C@@H]1C[C@@H]2O [PACLITAXEL] |  |  |  |  |  |  |  |  | 120 nM | 4.5 nM |

The next lines start with results.

| MIC (Escherichia coli) [µg/mL] | IC50 [1] [µg/mL] | MIC (Staphylococcus aureus) [µg/mL] | MIC (Bacillus subtilis) [µg/mL] | IC50 (Aspergillus niger) [µg/mL] | IC50 (Cryptococcus neoformans) [µg/mL] | MIC (Micrococcus luteus) [µg/mL] | IC50 (Candida albicans) [µg/mL] | SMILES | IC50 (L1210) | IC50 (KB) |
| --- | --- | --- | --- | --- | --- | --- | --- | --- | --- | --- |
| > 32 | > 32 | > 32 | > 32 | > 32 | > 32 | > 32 | > 32 | CC(C)=CC[C@]1(C)C(=O)[C@@]2(C[C@H]3[C@@H](CC[C@@]3(C)O)[C@](C)(O)C2)C(=O)C(C(=O)C(C)C)=C1O (relative stereo) | > 10 µg/mL | > 10 µg/mL |
| > 32 | > 32 | > 32 | > 32 | > 32 | > 32 | > 32 | > 32 | CCC(C)C(=O)C1=C(O)[C@@](C)(CC=C(C)C)C(=O)[C@@]2(C[C@H]3[C@@H](CC[C@@]3(C)O)[C@](C)(O)C2)C1=O (relative stereo) | > 10 µg/mL | > 10 µg/mL |
| > 32 | > 32 | > 32 | > 32 | > 32 | > 32 | > 32 | > 32 | CCC(C)C(=O)C1=C2O[C@H](C(C)(C)O)C[C@]2(C)C(=O)[C@]2(C[C@H]3[C@@H](CC[C@@]3(C)O)[C@](C)(O)C2)C1=O (some centres not stated) [CHIPERICUMIN B] | > 10 µg/mL | > 10 µg/mL |
